Data set [1] in a line: Metabolic stability in Sprague-Dawley rat hepatocytes assessed as half-life at 5 uM incubated for 3 hrs by LC-MS analysis. In kind it is ADME, cell-based, Hepatocyte. The essentials: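 Cryopreserved primary hepatocytes in suspension from CD-1 mouse, Sprague-Dawley rat, Beagle dog and human. Compound at 5 μM final (from 10 mM DMSO stock). Samples taken at 0, 15, 60, 90 and 180 min and quenched with ACN plus internal standard. Parent quantified by LC-MS. Hepatocyte-free medium incubations served as negative control; 7-ethoxycoumarin as positive control. Duplicate; CLint per 10^6 cells and t1/2.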

The subject of a further data set is Rattus norvegicus. The experiment in a line: In vivo inhibition of PI3Kalpha Sprague-Dawley rat assessed as increase in plasma insulin concentration at 5 mg/kg, po measured after 8 hrs by ELISA. In kind it is functional, organism-based. The procedure, abridged: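 Male Sprague Dawley rats dosed orally at 5 mg/kg; plasma insulin and glucose followed over time against vehicle, n = 3, mean ± SEM.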
For orientation: ELISA stands for enzyme-linked immunosorbent assay.

Data set [2] is described as follows: Cmax in C57BL/6J mouse plasma at 10 mg/kg, po administered as single dose by mass spectrometry based UHPLC analysis. In kind it is ADME, organism-based. Also on record: route oral, dose 10 mg/kg. The essentials: (§1)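 Female C57BL/6J mice, one oral dose of 10 mg/kg in 20% Captisol; plasma and brain levels over time, n = 3 per time point (mean).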
Data set [3] in a line: Elimination half life in C57BL/6J mouse plasma at 10 mg/kg, po administered as single dose by mass spectrometry based UHPLC analysis. In kind it is ADME, organism-based. The settings on record: read-out: beta t1/2 (converted). The essentials: as §1
A short description of data set [4]: AUC (0 to 8 hrs) in C57BL/6J mouse plasma at 10 mg/kg, po administered as single dose by mass spectrometry based UHPLC analysis. Further details: time < 8 hr, route oral, dose 10 mg/kg. In kind it is ADME, organism-based. The procedure, abridged:
as §1

Data set [5] can be described thus: Cmax in C57BL/6J mouse plasma at 10 mg/kg, po administered once a day for 4 consecutive days by mass spectrometry based UHPLC analysis. In kind it is ADME, organism-based. Also on record: route oral, dose 10 mg/kg, time 4 day. The essentials:
(§2)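 Female C57BL/6J mice given 10 mg/kg p.o. in 20% Captisol once daily for 4 consecutive days. Plasma and brain sampled after the final dose on day 4, n = 3 per time point.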

A short description of data set [6]: Tmax in C57BL/6J mouse plasma at 10 mg/kg, po administered once a day for 4 consecutive days by mass spectrometry based UHPLC analysis. Particulars: time 4 day. In kind it is ADME, organism-based. The procedure, abridged: (§3)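 Female C57BL/6J mice dosed orally at 10 mg/kg in 20% Captisol, either once or once daily for 4 days with sampling after the last dose on day 4. Plasma and brain concentrations followed over time. Tmax taken from at least 3 time points.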

Data set [7] in a line: Elimination half life in C57BL/6J mouse plasma at 10 mg/kg, po administered once a day for 4 consecutive days by mass spectrometry based UHPLC analysis. The settings on record: time 4 day, read-out: beta t1/2 (converted). In kind it is ADME, organism-based. The essentials:
as §2

Data set [8] is described as follows: Tmax in C57BL/6J mouse brain at 10 mg/kg, po administered as single dose by mass spectrometry based UHPLC analysis. In kind it is ADME, organism-based. The essentials: as §3
Data set [9] can be described thus: Cmax in C57BL/6J mouse brain at 10 mg/kg, po administered once a day for 4 consecutive days by mass spectrometry based UHPLC analysis. Also on record: route oral, dose 10 mg/kg, time 4 day. In kind it is ADME, organism-based. The essentials: as §2
The nature of data set [10]: Elimination half life in C57BL/6J mouse brain at 10 mg/kg, po administered once a day for 4 consecutive days by mass spectrometry based UHPLC analysis. In kind it is ADME, organism-based. The settings on record: time 4 day, read-out: beta t1/2 (converted). The procedure, abridged: as §2
The nature of data set [11]: Tmax in C57BL/6J mouse plasma at 25 mg/kg, po administered as single dose by mass spectrometry based UHPLC analysis. In kind it is ADME, organism-based. The procedure, abridged: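 Female C57BL/6J mice given a single oral dose of 25 mg/kg. Plasma and brain levels followed over time (n = 3 per time point, mean). Tmax is the time of maximal concentration.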
Data set [12] has as its system Mus musculus. The experiment in a line: In vivo inhibition of mTORC1 signalling in C57BL/6J mouse brain assessed as reduction in RPS6 phosphorylation at S235/236 residue at 25 mg/kg, po incubated for 30 mins by Western blot analysis. In kind it is functional, organism-based. The essentials:
(§4)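 Female C57BL/6J mice dosed at 25 mg/kg p.o.; cortex collected 30 min later and lysed. Equal protein run on SDS-PAGE and western blotted for pS6(Ser235/236), pPKB(Ser473) and α-tubulin, detected by HRP secondary antibodies and ECL. Signal expressed as % of control cortex, n = 3, mean ± SEM, unpaired t-test.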
Background: A western blot detects proteins with antibodies after separation by electrophoresis.

Data set [13] concerns Mus musculus. The experiment in a line: In vivo inhibition of mTORC2 signalling pathway in C57BL/6J mouse assessed as reduction in PKB/Akt phosphorylation at Ser473 in brain at 25 mg/kg, po incubated for 30 mins by Western blot analysis. In kind it is functional, organism-based. The essentials: as §4
The test system of data set [14] is Mus musculus. The experiment in a line: In vivo inhibition of mTORC2 in C57BL/6J mouse assessed as reduction in PKB/Akt phosphorylation at Ser473 in brain at 25 mg/kg, po measured after 0.5 to 2 hrs by Western blot analysis. The settings on record: time 0.5-2 hrs. In kind it is functional, organism-based. The essentials:
(§5)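 Time course in female C57BL/6J mice after 25 mg/kg p.o.: cortex taken at set time points and western blotted for pS6 and pPKB. Signals quantified against α-tubulin as % of control cortex; n = 3 per time point and n = 9 controls. Brain compound level measured in the same mice.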

Data set [15] deals with Mus musculus. The experiment in a line: In vivo inhibition of mTORC1 signalling in C57BL/6J mouse assessed as reduction in RPS6 phosphorylation at S235/236 residue in brain at 25 mg/kg, po measured after 8 hrs by Western blot analysis. In kind it is functional, organism-based. The procedure, abridged:
as §5

Data set [16] relates to Mus musculus. The experiment in a line: In vivo inhibition of mTORC2 in C57BL/6J mouse assessed as reduction in PKB/Akt phosphorylation at Ser473 in brain at 25 mg/kg, po measured after 8 hrs by Western blot analysis. In kind it is functional, organism-based. The essentials: as §5
The nature of data set [17]: Toxicity in Balb/c nude mouse assessed as change in body weight at 150 mg/kg, po administered once daily for 14 days measured for 7 days starting from post last dose. In kind it is organism-based. The settings on record: in vivo, 504 h, time 21 day.
Data set [18] is described as follows: Toxicity in Tsc1-GFAP knockout Balb/c mouse assessed as change in body weight at 10 to 50 mg/kg, po administered as single dose. In kind it is organism-based. Particulars: in vivo, dose 10-50 mg/kg.
Data set [19] relates to Mus musculus. The experiment in a line: Protection against Tsc1-GFAP knockout induced mortality in Balb/c mouse assessed as increase in survival rate administered orally twice a day measured post last dose. In kind it is functional, organism-based. The essentials: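 Tsc1GFAPCKO mice (Tsc1 conditionally inactivated mainly in glia). Oral dosing from P21 at 10, 25, 50 mg/kg qd or 50 mg/kg bid, n = 7–10 per group. Controls were vehicle and a comparator at 10 mg/kg. Body weight tracked. Survival followed from P21 to death or censoring at P90, compared by log-rank test.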

Data set [20] deals with Mus musculus. The experiment in a line: Protection against Tsc1-GFAP knockout induced mortality in Balb/c mouse assessed as increase in survival rate at 50 mg/kg, po administered twice daily. In kind it is functional, organism-based. The essentials:
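Tsc1GFAPCKO mice (conditional Tsc1 inactivation mainly in glia) dosed orally starting at P21, at 10 mg/kg or 50 mg/kg bid (n = 10 and 7). Survival recorded to P90, with censoring at P90. Compared with vehicle and everolimus by log-rank test.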

For another data set, the system named is P-glycoprotein. The experiment in a line: Substrate activity at human P-glycoprotein stably expressed in MDCK cells assessed as efflux ratio at 1 uM measured after 5 to 20 mins by UPLC-MS/MS analysis. In kind it is ADME, cell-based. Particulars: MDCK-MDR1, time 5-20 min. The essentials: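 CRISPR canine-MDR1-knockout MDCKII cells stably expressing human MDR1, with the knockout parent line as control. Cells grown 5 days on TransWell filters and preincubated in HBSS 30 min at 37 °C. Compound at 1 μM added apical or basolateral. Receiver sampled at 5, 10 and 20 min; UPLC-MS/MS.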

The values below come from ChEMBL document CHEMBL4715860 (J Med Chem, 2020).

Calls of active or inactive are those of the source. The calls are words filed in the database; no cut-off is given here.

The term Cmax denotes the maximum level reached in the sampled fluid or tissue. The term AUC(0-t) denotes exposure summed from dosing to a finite time, without extrapolation to infinity. Broadly, the Tmax is the time from dosing to the highest level. For orientation: efflux ratio means a quotient of directional permeabilities that is used to spot active efflux.

In the case of `C[C@@H]1COCCN1c1nc(-c2cnc(N)cc2C(F)F)nc(N2[C@H](C)COC[C@@H]2C)n1`, the half-life at 5 µM in data set [1] amounted to 2.7 h. The inhibition entry in the data set with Rattus norvegicus, with Mus musculus [15] and in the data set with Mus musculus [16] was “inactive” throughout. Besides, the Cmax amounted to 1100 ng/mL in [2], 947 ng/mL in data set [5] and 1320 ng/mL in data set [9]. Also, the figures for the half-life in [3], in [7] and in data set [10] were 3 h, 2.2 h and 2.3 h, respectively. The molecule further registered an AUC(0-t) at 8 h in [4] of 2940 ng·h/mL. In addition, the Tmax in data set [6] was 0.5 h; in [8], 0.5 h; in data set [11], 0.2 h. For the same molecule, the inhibition result in the data set on Mus musculus [12], in the data set with Mus musculus [13] and in the data set on Mus musculus [14] was “Active” each time. Also, the Activity entry is “Non-Toxic” in data set [17], “Non-Toxic” in data set [18] and “Dose-dependent effect” with Mus musculus [19]. Also, the outcome in the data set with Mus musculus [20] was Active.
`C[C@@H]1COCCN1c1nc(-c2cnc(N)cc2C(F)F)nc(N2CCOCC2(C)C)n1`: in the data set on P-glycoprotein, the efflux ratio at 1 µM was 1.5.
